From ChEMBL document CHEMBL3271941, “Synthesis of 5,6-dihydro-8(7H)-quinolinone thiosemicarbazones as potential antitumor agents” (J Med Chem, 1977)
The source made the active and inactive calls. No cut-off for these calls is given here.

Assays:
[1] = test system: Mus musculus; experiment: Toxicity in CDF1 mouse allografted with mouse P388 cells assessed as change in body weight at 2.5 mg/kg administered daily for 6 days starting 24 hrs after tumor implantation (reference value: -2.4%); format: organism-based; design: dose 2.5 mg/kg; conditions: in vivo
[2] = test system: P388; experiment: Antineoplastic activity against mouse P388 cells allografted in CDF1 mouse assessed as prolongation of host survival time at 2.5 mg/kg administered daily for 6 days starting 24 hrs after tumor implantation relative to control; format: functional
Outline: (§1)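 P388 leukemia (1×10^6 cells, intraperitoneal) in female CDF1 mice; dosing once daily for 6 consecutive days beginning 24 h post-implantation, 5-15 mice per group. Activity expressed as % T/C, the ratio of survival time of treated to untreated control animals. Daily weighing gave percent body-weight change over the treatment period as a toxicity measure.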

[3] = molecular target: Alkaline phosphatase (Escherichia coli K-12) (UniProt P00634); experiment: Inhibition of Escherichia coli alkaline phosphatase assessed as p-nitrophenol formation using p-nitrophenyl phosphate as substrate up to 100 uM treated 15 mins prior to substrate addition by spectrophotometric analysis
Outline: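 E. coli alkaline phosphatase (0.021 unit) in 1 M Tris-HCl pH 9.0, preincubated 15 min at 37 °C with inhibitor added in 50% DMSO. Reaction started with 10^-3 M p-nitrophenyl phosphate. Initial rise in absorbance at 410 nm read at room temperature in a 1-cm cell. Controls had enzyme preincubated 15 min with 50% DMSO alone.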

[4] = test system: P388; experiment: Antineoplastic activity against mouse P388 cells allografted in CDF1 mouse assessed as prolongation of host survival time at 10 mg/kg administered daily for 6 days starting 24 hrs after tumor implantation relative to control; format: functional; outline: as §1
[5] = test system: P388; experiment: Antineoplastic activity against mouse P388 cells allografted in CDF1 mouse assessed as host survival time at 2.5 mg/kg administered daily for 6 days starting 24 hrs after tumor implantation (reference value: 11.2 +/- 0.4 days); format: functional
[6] = test system: Mus musculus; experiment: Toxicity in CDF1 mouse allografted with mouse P388 cells assessed as change in body weight at 5 mg/kg administered daily for 6 days starting 24 hrs after tumor implantation (reference value: -2.4%); format: organism-based; design: dose 5 mg/kg; conditions: in vivo
[7] = test system: Mus musculus; experiment: Toxicity in CDF1 mouse allografted with mouse P388 cells assessed as change in body weight at 10 mg/kg administered daily for 6 days starting 24 hrs after tumor implantation (reference value: -2.4%); format: organism-based; design: dose 10 mg/kg; conditions: in vivo
[8] = test system: P388; experiment: Antineoplastic activity against mouse P388 cells allografted in CDF1 mouse assessed as host survival time at 5 mg/kg administered daily for 6 days starting 24 hrs after tumor implantation (reference value: 11.2 +/- 0.4 days); format: functional
[9] = test system: P388; experiment: Antineoplastic activity against mouse P388 cells allografted in CDF1 mouse assessed as host survival time at 10 mg/kg administered daily for 6 days starting 24 hrs after tumor implantation (reference value: 11.2 +/- 0.4 days); format: functional
[10] = test system: P388; experiment: Antineoplastic activity against mouse P388 cells allografted in CDF1 mouse assessed as prolongation of host survival time at 5 mg/kg administered daily for 6 days starting 24 hrs after tumor implantation relative to control; format: functional; outline: as §1
[11] = test system: P388; experiment: Antineoplastic activity against mouse P388 cells allografted in CDF1 mouse assessed as host survival time at 20 mg/kg administered daily for 6 days starting 24 hrs after tumor implantation (reference value: 11.2 +/- 0.4 days); format: functional
[12] = test system: Mus musculus; experiment: Toxicity in CDF1 mouse allografted with mouse P388 cells assessed as change in body weight at 20 mg/kg administered daily for 6 days starting 24 hrs after tumor implantation (reference value: -2.4%); format: organism-based; design: dose 20 mg/kg; conditions: in vivo
[13] = Stability of the compound in ethanol with sodium ethoxide assessed as isomerization; format: physicochemical
[14] = test system: P388; experiment: Antineoplastic activity against mouse P388 cells allografted in CDF1 mouse assessed as prolongation of host survival time at 20 mg/kg administered daily for 6 days starting 24 hrs after tumor implantation relative to control; format: functional; outline: as §1
[15] = Stability of the compound measured under neutral conditions; format: physicochemical

Sequence of Alkaline phosphatase (Escherichia coli K-12) (P00634 whole entry): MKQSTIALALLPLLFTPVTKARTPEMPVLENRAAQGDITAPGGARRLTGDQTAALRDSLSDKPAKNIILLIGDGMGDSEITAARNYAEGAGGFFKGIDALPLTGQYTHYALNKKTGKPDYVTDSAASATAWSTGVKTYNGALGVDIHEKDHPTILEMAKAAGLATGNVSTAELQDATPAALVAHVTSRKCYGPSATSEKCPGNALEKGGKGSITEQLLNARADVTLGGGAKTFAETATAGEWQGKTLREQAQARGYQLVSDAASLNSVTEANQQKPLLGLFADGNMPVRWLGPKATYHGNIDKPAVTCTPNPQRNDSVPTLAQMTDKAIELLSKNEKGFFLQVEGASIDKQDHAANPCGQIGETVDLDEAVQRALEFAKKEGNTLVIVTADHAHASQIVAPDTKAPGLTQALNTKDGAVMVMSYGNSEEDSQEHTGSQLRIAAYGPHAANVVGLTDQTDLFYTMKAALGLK

SMILES: C=CCNC(=S)N/N=C1\CCCc2cccnc21
- Activity [1]: 0.7%
- T/C [2]: 100%
- inhibition [3]: inactive
- T/C [4]: 125%
- Time [5]: 11.2 days
- Activity [6]: -8.4%
- Activity [7]: -9.1%
- Time [8]: 13.2 days
- Time [9]: 14 days
- T/C [10]: 118%

SMILES: NC(=S)N/N=C1/CCCc2cccnc21
- Time [11]: 9.2 days
- Activity [12]: -30.8%
- inhibition [3]: inactive
- T/C [4]: 141%
- Stability [13]: Unstable
- Activity [6]: 6.7%
- Activity [7]: -21.5%
- T/C [14]: 73%
- Time [8]: 13 days
- Stability [15]: Stable
- Time [9]: 15.8 days
- T/C [10]: 116%

SMILES: CNC(=S)N/N=C1/CCCc2cccnc21
- Time [11]: 2 days
- inhibition [3]: inactive
- T/C [4]: 121%
- Stability [13]: Unstable
- Activity [6]: -7.7%
- Activity [7]: -10.8%
- T/C [14]: 18%
- Time [8]: 12 days
- Stability [15]: Stable
- Time [9]: 13.6 days
- T/C [10]: 107%

SMILES: C=CCNC(=S)N/N=C1/CCCc2cccnc21
- Activity [1]: 4.6%
- T/C [2]: 91%
- inhibition [3]: inactive
- T/C [4]: 70%
- Stability [13]: Unstable
- Time [5]: 10.2 days
- Activity [6]: 0%
- Activity [7]: -6.1%
- Time [8]: 9.8 days
- Stability [15]: Stable
- Time [9]: 7.8 days
- T/C [10]: 88%

SMILES: NC(=S)N/N=C1\CCCc2cccnc21
- Activity [1]: -5.3%
- T/C [2]: 104%
- inhibition [3]: inactive
- T/C [4]: 132%
- Time [5]: 11.6 days
- Activity [6]: -3.8%
- Activity [7]: -10.7%
- Time [8]: 11.8 days
- Time [9]: 14.8 days
- T/C [10]: 106%

SMILES: CNC(=S)N/N=C1\CCCc2cccnc21
- Activity [1]: -9.3%
- T/C [2]: 119%
- inhibition [3]: inactive
- T/C [4]: 18%
- Time [5]: 13.4 days
- Activity [6]: -12%
- Time [8]: 16 days
- Time [9]: 2 days
- T/C [10]: 143%
